Laboratory results taken from paper PMC2913441 (Chemical biology & drug design, 2010).

Legend:
Format in all cases: binding
Mdm2 [1] = target: T1, Mdm2 (Homo sapiens, UniProt Q00987); assay: Interaction with Mdm2; conditions: result in words; assay not stated
Target sequence in this assay (Q00987 whole entry): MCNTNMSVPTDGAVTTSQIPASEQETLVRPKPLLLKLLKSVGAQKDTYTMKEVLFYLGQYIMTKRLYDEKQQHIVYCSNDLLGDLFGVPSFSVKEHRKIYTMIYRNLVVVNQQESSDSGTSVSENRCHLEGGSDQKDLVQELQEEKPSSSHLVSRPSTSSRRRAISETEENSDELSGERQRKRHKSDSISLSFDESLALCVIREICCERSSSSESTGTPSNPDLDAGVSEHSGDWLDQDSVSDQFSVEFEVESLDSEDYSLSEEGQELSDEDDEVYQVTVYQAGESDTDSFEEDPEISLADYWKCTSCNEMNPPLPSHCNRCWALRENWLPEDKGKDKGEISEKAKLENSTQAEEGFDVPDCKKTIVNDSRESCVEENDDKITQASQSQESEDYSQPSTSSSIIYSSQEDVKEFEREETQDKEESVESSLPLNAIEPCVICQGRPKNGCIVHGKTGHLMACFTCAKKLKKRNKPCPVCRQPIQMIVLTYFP

Mdm2 [2] = target: T1, Mdm2; assay: Fluorescence polarization; conditions: read-out: inhibition constant (Ki) of Mdm2; FP assay, competition with p53-like peptide
Method in brief: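 Competitive fluorescence polarization assay: a fluorescent p53-like peptide is bound to recombinant Mdm2 and displaced by the test compound across a range of concentrations, giving dose–response curves. The binding constant and inhibition curves were fitted to derive Ki.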
Target sequence in this assay (Q00987 1-118): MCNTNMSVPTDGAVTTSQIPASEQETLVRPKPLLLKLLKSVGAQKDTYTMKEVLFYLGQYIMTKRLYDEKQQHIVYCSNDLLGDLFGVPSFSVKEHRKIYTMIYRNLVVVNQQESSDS

Mdm2/p53 complex = Mdm2/p53 complex (Homo sapiens, UniProt Q00987); assay: NMR-based antagonist induced dissociation assay; conditions: read-out: dissociation constant (Kd) of the compound-Mdm2 interaction; AIDA-NMR; 14 μM Mdm2/p53 complex mixed with compound in 1:1 molar ratio
Method in brief: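 Variant of antagonist-induced dissociation NMR (SEI-AIDA). The preformed Mdm2/p53 complex (14 μM) is mixed with the test compound at a 1:1 molar ratio. The amount of p53 released from the complex is estimated from the 1D spectrum. The Kd of the Mdm2–compound interaction is then calculated from the released fraction.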

Sequence of Mdm2/p53 complex (Q00987 1-118, one chain of several): as the sequence (Q00987 1-118) above

interaction with Mdm2 (Mdm2 [1])	Ki (Mdm2 [2])	Kd (Mdm2/p53 complex)	Structure (SMILES)
weak interaction			Cc1cc(C)c(NC(=O)C2C(=O)Nc3sc4c(c3C(=O)N2Cc2ccc(Cl)cc2)CCCC4)c(C)c1 (centres unmarked) [5a-6, 3,4,6,7,8,9-Hexahydro-3-(N-mesityl)-carboxamide-4-(4-chlorobenzyl)-1H-benzothieno-[2,3-e]-1,4-diazepine-2,5-dione]
	40 µM	30 ± 20 µM	O=C(NCc1ccccc1)C1C(=O)Nc2sc3c(c2C(=O)N1Cc1ccc(Cl)cc1)CCCC3 (centres unmarked) [5a-7, 3,4,6,7,8,9-Hexahydro-3-(N-benzyl)-carboxamide-4-(4-chlorobenzyl)-1H-benzothieno-[2,3-e]-1,4-diazepine-2,5-dione]
	45 µM	10 ± 6 µM	O=C(NCc1ccc(Cl)c(Cl)c1)C1C(=O)Nc2sc3c(c2C(=O)N1Cc1ccc(Cl)cc1)CCCC3 (centres unmarked) [5a-8, 3,4,6,7,8,9-Hexahydro-3-(N-3,4-dichlorobenzyl)-carboxamide-4-(4-chlorobenzyl)-1H-benzothieno-[2,3-e]-1,4-diazepine-2,5-dione]
